From ChEMBL document CHEMBL4251566 (Eur J Med Chem, 2018)

Assays:
Ramos [1] = test: Induction of apoptosis in human Ramos cells assessed as late apoptotic cells at 20 uM after 72 hrs by Annexin V-FITC/propidium iodide staining based flow cytometry (reference value: 0.5%); type: functional
Ramos [2] = test: Induction of apoptosis in human Ramos cells assessed as necrotic cells at 20 uM after 72 hrs by Annexin V-FITC/propidium iodide staining based flow cytometry (reference value: 0.7%); type: functional
Ramos [3] = test: Induction of apoptosis in human Ramos cells assessed as necrotic cells at 10 uM after 72 hrs by Annexin V-FITC/propidium iodide staining based flow cytometry (reference value: 0.7%); type: functional
Ramos [4] = test: Induction of apoptosis in human Ramos cells assessed as viable cells at 5 uM after 72 hrs by Annexin V-FITC/propidium iodide staining based flow cytometry (reference value: 98.7%); type: functional; details: read-out: Activity
Ramos [5] = test: Antitumor activity against human Ramos cells xenografted in CB17/SCID mouse assessed as tumor growth inhibition at 60 mg/kg, po qd for 14 days; type: functional; details: 336 h, read-out: TGI
In short: (§1)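 Female CB17/SCID mice, 5–6 weeks old and 20–25 g, received 3×10⁶ Ramos cells in 0.1 mL PBS subcutaneously in the right axilla. From day 3 after implantation, dosing was oral at 30 or 60 mg/kg for 14 days; vehicle controls got oral 25% PEG-400. Tumor volume was A×B²/2 from caliper diameters. Tumor weight was taken at sacrifice, and body weight was tracked. n = 5.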

Ramos [6] = test: Induction of apoptosis in human Ramos cells assessed as early apoptotic cells at 20 uM after 72 hrs by Annexin V-FITC/propidium iodide staining based flow cytometry (reference value: 0.0%); type: functional
Ramos [7] = test: Induction of apoptosis in human Ramos cells assessed as necrotic cells at 5 uM after 72 hrs by Annexin V-FITC/propidium iodide staining based flow cytometry (reference value: 0.7%); type: functional
Ramos [8] = test: Induction of apoptosis in human Ramos cells assessed as viable cells at 10 uM after 72 hrs by Annexin V-FITC/propidium iodide staining based flow cytometry (reference value: 98.7%); type: functional; details: read-out: Activity
Ramos [9] = test: Antiproliferative activity against human Ramos cells after 72 hrs by CCK-8 assay
Ramos [10] = test: Induction of apoptosis in human Ramos cells assessed as early apoptotic cells at 10 uM after 72 hrs by Annexin V-FITC/propidium iodide staining based flow cytometry (reference value: 0.0%); type: functional
[11] = target: T1, Tyrosine-protein kinase JAK3 (Homo sapiens, UniProt P52333); test: Inhibition of recombinant N-terminal GST-tagged human JAK3 (781 to end residues) expressed in baculovirus infected Sf9 insect cells using Poly(4:1 Glu,Tyr) peptide substrate incubated for 60 mins by ADP-Glo luminescence assay
T1 sequence (P52333 whole entry): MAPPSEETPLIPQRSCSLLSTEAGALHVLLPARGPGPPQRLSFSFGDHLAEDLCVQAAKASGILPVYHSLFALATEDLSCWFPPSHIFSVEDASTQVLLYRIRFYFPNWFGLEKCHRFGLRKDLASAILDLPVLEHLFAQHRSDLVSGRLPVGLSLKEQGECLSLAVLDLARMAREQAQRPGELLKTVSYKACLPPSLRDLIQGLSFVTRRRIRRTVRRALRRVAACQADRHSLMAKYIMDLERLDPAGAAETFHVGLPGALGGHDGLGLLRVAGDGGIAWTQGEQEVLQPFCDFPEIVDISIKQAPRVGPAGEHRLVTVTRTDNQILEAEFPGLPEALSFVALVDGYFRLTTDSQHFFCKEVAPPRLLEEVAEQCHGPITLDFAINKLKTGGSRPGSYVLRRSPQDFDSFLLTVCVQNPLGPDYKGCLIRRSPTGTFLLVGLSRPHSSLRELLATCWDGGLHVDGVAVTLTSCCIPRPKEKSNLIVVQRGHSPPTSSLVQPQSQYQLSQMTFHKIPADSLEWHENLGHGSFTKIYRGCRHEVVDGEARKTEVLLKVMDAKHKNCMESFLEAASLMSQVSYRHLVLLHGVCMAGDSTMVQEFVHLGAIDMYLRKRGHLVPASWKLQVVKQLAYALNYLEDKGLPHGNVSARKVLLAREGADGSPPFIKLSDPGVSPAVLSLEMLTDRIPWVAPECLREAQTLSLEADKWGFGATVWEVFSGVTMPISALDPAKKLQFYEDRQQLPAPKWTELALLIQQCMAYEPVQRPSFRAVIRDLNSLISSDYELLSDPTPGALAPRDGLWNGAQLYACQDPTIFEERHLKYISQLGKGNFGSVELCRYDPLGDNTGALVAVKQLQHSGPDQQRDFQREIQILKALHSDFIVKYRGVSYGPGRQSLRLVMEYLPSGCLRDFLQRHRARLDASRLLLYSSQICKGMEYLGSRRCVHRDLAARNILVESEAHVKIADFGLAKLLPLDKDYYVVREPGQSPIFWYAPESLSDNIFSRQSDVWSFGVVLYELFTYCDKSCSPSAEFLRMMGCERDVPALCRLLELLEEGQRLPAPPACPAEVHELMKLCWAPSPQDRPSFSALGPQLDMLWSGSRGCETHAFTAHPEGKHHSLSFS
In short: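 ADP-Glo luminescent kinase assay. The kinase reaction ran 60 min at room temperature in 1× kinase buffer. ADP-Glo reagent was added to stop the reaction and deplete ATP, followed by 40 min at room temperature. Detection reagent then converted ADP to ATP for a luciferase readout, followed by 30 min at room temperature. Luminescence was integrated over 0.5–1 s, and IC50 came from curve fitting.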

Ramos [12] = test: Antiproliferative activity against human Ramos cells at 1.25 to 40 uM by CCK-8 assay; type: functional, cell-based; details: TDE = time-dependent effect
In short: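 CCK-8 viability assay. Cells were seeded at 3000/well in RPMI-1640 with 10% FBS at 37 °C, 5% CO2, for 4 h before treatment. Exposure was 72 h at five concentrations (1.25, 5, 10, 20, 40 µM), each in five replicates. Absorbance was read at 450 nm. IC50 came from dose-response curves, as the mean of at least three separate experiments.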

[13] = target: Tyrosine-protein kinase BTK (Homo sapiens, UniProt Q06187); test: Inhibition of recombinant full-length N-terminal His-tagged human BTK expressed in baculovirus infected Sf9 insect cells using Poly(4:1 Glu,Tyr) peptide substrate incubated for 60 mins by ADP-Glo luminescence assay
Ramos [14] = test: Antitumor activity against human Ramos cells xenografted in CB17/SCID mouse assessed as tumor growth inhibition at 30 mg/kg, po qd for 14 days; type: functional; details: 336 h, read-out: TGI; in short: as §1
Ramos [15] = test: Induction of apoptosis in human Ramos cells assessed as late apoptotic cells at 10 uM after 72 hrs by Annexin V-FITC/propidium iodide staining based flow cytometry (reference value: 0.5%); type: functional
PBMC = test: Cytotoxicity against human PBMCs assessed as induction of morphological changes at <10 uM after 24 hrs by AO/PI staining-based phase contrast microscopy; type: cell-based
Ramos [16] = test: Antitumor activity against human Ramos cells xenografted in po dosed CB17/SCID mouse assessed as reduction in tumor growth administered as qd for 14 days; type: functional, organism-based; in short: as §1

Sequence of Tyrosine-protein kinase BTK (Q06187 whole entry): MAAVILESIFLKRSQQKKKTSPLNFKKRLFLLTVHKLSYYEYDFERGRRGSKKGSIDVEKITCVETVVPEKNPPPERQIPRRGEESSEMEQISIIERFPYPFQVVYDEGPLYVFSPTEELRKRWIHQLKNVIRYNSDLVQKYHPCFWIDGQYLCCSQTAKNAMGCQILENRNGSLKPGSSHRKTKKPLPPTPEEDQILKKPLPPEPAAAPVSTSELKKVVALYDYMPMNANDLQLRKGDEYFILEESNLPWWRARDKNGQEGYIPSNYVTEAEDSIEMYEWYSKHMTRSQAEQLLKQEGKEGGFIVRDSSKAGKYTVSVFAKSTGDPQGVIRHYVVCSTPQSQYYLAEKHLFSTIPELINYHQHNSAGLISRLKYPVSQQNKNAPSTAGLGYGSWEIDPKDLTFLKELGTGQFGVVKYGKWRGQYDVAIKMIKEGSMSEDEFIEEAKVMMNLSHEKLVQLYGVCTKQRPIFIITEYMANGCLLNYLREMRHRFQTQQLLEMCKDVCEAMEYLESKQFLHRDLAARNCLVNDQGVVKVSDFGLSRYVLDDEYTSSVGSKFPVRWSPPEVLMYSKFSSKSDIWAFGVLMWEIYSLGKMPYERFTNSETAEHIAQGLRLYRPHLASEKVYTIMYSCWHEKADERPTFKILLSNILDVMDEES

C=CC(=O)Nc1cccc(Nc2nc(Nc3ccc(OCCCN4CCOCC4)cc3)ncc2Cl)c1
Activity (Ramos [1]): 18.6% | Activity (Ramos [2]): 3.5% | Activity (Ramos [3]): 2.7% | viability at 5 µM (Ramos [4]): 34.4% | inhibition in vivo at 60 mg/kg (Ramos [5]): 47.5% | Activity (Ramos [6]): 61.6% | Activity (Ramos [7]): 6.6% | viability at 10 µM (Ramos [8]): 20.1% | IC50 (Ramos [9]): 4850 nM | Activity (Ramos [10]): 67.6% | IC50 [11]: 0.83 nM | Activity (Ramos [12]): Tde | IC50 [13]: 0.6 nM | inhibition in vivo at 30 mg/kg (Ramos [14]): 36.6% | Activity (Ramos [15]): 9.6% | Activity (PBMC): Non-Toxic | TGI (Ramos [16]): Dose-dependent effect

C=CC(=O)Nc1cccc(Nc2nc(Nc3ccc(OCC(=O)N4CCOCC4)c(Cl)c3)ncc2Cl)c1
Activity (Ramos [1]): 14.4% | Activity (Ramos [2]): 0.4% | Activity (Ramos [3]): 1.1% | viability at 5 µM (Ramos [4]): 37.2% | inhibition in vivo at 60 mg/kg (Ramos [5]): 36.6% | Activity (Ramos [6]): 65.1% | Activity (Ramos [7]): 0.9% | viability at 10 µM (Ramos [8]): 29% | IC50 (Ramos [9]): 2460 nM | Activity (Ramos [10]): 59% | IC50 [11]: 8.34 nM | Activity (Ramos [12]): Tde | IC50 [13]: 0.8 nM | inhibition in vivo at 30 mg/kg (Ramos [14]): 24.4% | Activity (Ramos [15]): 10.9% | Activity (PBMC): Non-Toxic | TGI (Ramos [16]): Dose-dependent effect
